Experimental data taken from ChEMBL document CHEMBL4011639, “Discovery of Novel Nucleotide Prodrugs with Improved Potency Against HCV Variants Carrying NS5B S282T Mutation” (J Med Chem, 2017).

How the values were obtained:
[1] = Inhibition of wild type NS5B in HCV genotype 1b replicon expressed in human HuH7 cells after 72 hrs by bright Glo-luciferase reporter gene assay; assay type: cell-based, Hepatitis C virus subtype 1b; conditions: Hepatitis C virus, Huh-7, 72 h
How it was run: (§1)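 Huh7 cells carrying HCV genotype 1b replicon, 8000 per well, in duplicate 3-fold dilution series with 0.5% DMSO final; 72 h at 37 °C, 5% CO2. Viability read by Cell Titer-Fluor fluorescence after 5 min; replicon inhibition read by Bright-Glo luciferase luminescence in the same wells. EC50 and CC50 come from curve fitting.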

Huh-7 = test: Cytotoxicity against human HuH7 cells assessed as reduction in cell viability up to 100 uM after 72 hrs by Cell Titer-Fluor Cell assay; assay type: cell-based; conditions: huh-7, 72 h; how it was run: as §1
[2] = tested on: Hepatitis C virus subtype 1b; test: Ratio of EC50 for HCV genotype 1b replicon NS5B S282T mutant to EC50 for wild type HCV genotype 1b replicon NS5B
How it was run: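 Huh7 cells carrying wild-type or S282T mutant HCV genotype 1b replicon, 8000 cells per well, exposed to 3-fold compound dilution series (0.5% DMSO final, duplicates) for 72 h at 37 °C, 5% CO2. Replicon activity read by Bright-Glo luciferase luminescence. EC50 averaged from duplicate determinations; ratio taken as S282T EC50 over wild-type EC50.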

[3] = Half life in human plasma […] by LC/MS/MS analysis; assay type: ADME, cell-free
How it was run: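 Pooled human plasma adjusted to pH 7.4 and prewarmed, then spiked to 2 μM final from a 200 μM DMSO working solution, in duplicate. Sampled at 0, 10, 30, 60 and 120 min and quenched with acetonitrile containing tolbutamide and buspirone. LC/MS/MS (MRM) peak area ratios; ke from linear regression of the initial linear phase, t1/2 = ln2/ke.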

[4] = Half life in human liver S9 fraction at 10 uM by LC/MS/MS analysis; assay type: ADME
How it was run: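 Compound at 10 μM working solution (1% DMSO, 5% MeOH in 100 mM Tris) incubated at 37 °C with human liver S9 at 1 mg protein/mL final. Reactions stopped with cold acetonitrile containing tolbutamide internal standard at 0, 5, 10, 20, 30 and 60 min. Parent measured by LC/MS/MS (MRM) as analyte/IS peak area ratio, given as percent remaining versus 0 min; half-life fitted.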

| EC50 [1] [nM] | SMILES | Activity (Huh-7) | Ratio EC50 [2] | half-life [3] [h] | half-life at 10 µM [4] [h] |
| --- | --- | --- | --- | --- | --- |
| > 10000 | CCCCCCOC(=O)Nc1ccn([C@@H]2O[C@H](CO[P@@](=O)(N[C@@H](C)C(=O)OC(C)C)Oc3ccccc3)[C@@H](O)[C@@]2(C)F)c(=O)n1 | Non-Toxic | – | – | – |
| 1040 | CC(=O)Nc1ccn([C@@H]2O[C@H](CO[P@@](=O)(N[C@@H](C)C(=O)OC(C)C)Oc3ccccc3)[C@@H](O)[C@@]2(C)F)c(=O)n1 | Non-Toxic | – | – | – |
| 8360 | CCOC(=O)Nc1ccn([C@@H]2O[C@H](CO[P@@](=O)(N[C@@H](C)C(=O)OC(C)C)Oc3ccccc3)[C@@H](O)[C@@]2(C)F)c(=O)n1 | Non-Toxic | – | – | – |
| 190 | CCCCC(=O)Nc1ccn([C@@H]2O[C@H](CO[P@@](=O)(N[C@@H](C)C(=O)OC(C)C)Oc3ccccc3)[C@@H](O)[C@@]2(C)F)c(=O)n1 | Non-Toxic | – | – | – |
| > 10000 | CC(C)COC(=O)Nc1ccn([C@@H]2O[C@H](CO[P@@](=O)(N[C@@H](C)C(=O)OC(C)C)Oc3ccccc3)[C@@H](O)[C@@]2(C)F)c(=O)n1 | Non-Toxic | – | – | – |
| 1480 | CCC(=O)Nc1ccn([C@@H]2O[C@H](CO[P@@](=O)(N[C@@H](C)C(=O)OC(C)C)Oc3ccccc3)[C@@H](O)[C@@]2(C)F)c(=O)n1 | Non-Toxic | – | – | – |
| 250 | CCCCCC(=O)Nc1ccn([C@@H]2O[C@H](CO[P@@](=O)(N[C@@H](C)C(=O)OC(C)C)Oc3ccccc3)[C@@H](O)[C@@]2(C)F)c(=O)n1 | Non-Toxic | – | – | – |
| 6010 | CCCOC(=O)Nc1ccn([C@@H]2O[C@H](CO[P@@](=O)(N[C@@H](C)C(=O)OC(C)C)Oc3ccccc3)[C@@H](O)[C@@]2(C)F)c(=O)n1 | Non-Toxic | – | – | – |
| > 10000 | CCCCCOC(=O)Nc1ccn([C@@H]2O[C@H](CO[P@@](=O)(N[C@@H](C)C(=O)OC(C)C)Oc3ccccc3)[C@@H](O)[C@@]2(C)F)c(=O)n1 | Non-Toxic | – | – | – |
| 2610 | CCCCOC(=O)Nc1ccn([C@@H]2O[C@H](CO[P@@](=O)(N[C@@H](C)C(=O)OC(C)C)Oc3ccccc3)[C@@H](O)[C@@]2(C)F)c(=O)n1 | Non-Toxic | – | – | – |
| 190 | CC(C)OC(=O)[C@H](C)N[P@](=O)(OC[C@H]1O[C@@H](n2ccc(NC(=O)C3CCC3)nc2=O)[C@](C)(F)[C@@H]1O)Oc1ccccc1 | Non-Toxic | – | – | – |
| 3870 | CC(C)OC(=O)Nc1ccn([C@@H]2O[C@H](CO[P@@](=O)(N[C@@H](C)C(=O)OC(C)C)Oc3ccccc3)[C@@H](O)[C@@]2(C)F)c(=O)n1 | Non-Toxic | – | – | – |
| 2250 | CC(C)OC(=O)[C@H](C)N[P@](=O)(OC[C@H]1O[C@@H](n2ccc(NC(=O)C3CC3)nc2=O)[C@](C)(F)[C@@H]1O)Oc1ccccc1 | Non-Toxic | – | – | – |
| 1110 | CC(C)C(=O)OC[C@H]1O[C@@H](n2ccc(N)nc2=O)[C@](C)(F)[C@@H]1OC(=O)C(C)C [MERICITABINE] | Non-Toxic | – | – | – |
| 670 | CC(C)CCC(=O)Nc1ccn([C@@H]2O[C@H](CO[P@@](=O)(N[C@@H](C)C(=O)OC(C)C)Oc3ccccc3)[C@@H](O)[C@@]2(C)F)c(=O)n1 | Non-Toxic | – | – | – |
| > 10000 | CCC(CC)OC(=O)Nc1ccn([C@@H]2O[C@H](CO[P@@](=O)(N[C@@H](C)C(=O)OC(C)C)Oc3ccccc3)[C@@H](O)[C@@]2(C)F)c(=O)n1 | Non-Toxic | – | – | – |
| > 10000 | CCC(CC)C(=O)Nc1ccn([C@@H]2O[C@H](CO[P@@](=O)(N[C@@H](C)C(=O)OC(C)C)Oc3ccccc3)[C@@H](O)[C@@]2(C)F)c(=O)n1 | Non-Toxic | – | – | – |
| 2200 | CC(C)OC(=O)[C@H](C)N[P@](=O)(OC[C@H]1O[C@@H](n2ccc(NC(=O)C(C)C)nc2=O)[C@](C)(F)[C@@H]1O)Oc1ccccc1 | Non-Toxic | – | – | – |

Further lines, the molecule ahead of its results:

| SMILES | EC50 [1] [nM] | Activity (Huh-7) | Ratio EC50 [2] | half-life [3] [h] | half-life at 10 µM [4] [h] |
| --- | --- | --- | --- | --- | --- |
| CC(C)OC(=O)[C@H](C)N[P@](=O)(OC[C@H]1O[C@@H](n2ccc(NC(=O)OC3CCCCC3)nc2=O)[C@](C)(F)[C@@H]1O)Oc1ccccc1 | > 10000 | Non-Toxic | – | – | – |
| CC(C)OC(=O)[C@H](C)N[P@](=O)(OC[C@H]1O[C@@H](n2ccc(NC(=O)c3ccccc3)nc2=O)[C@](C)(F)[C@@H]1O)Oc1ccccc1 | 1990 | Non-Toxic | – | – | – |
| CC(C)OC(=O)[C@H](C)N[P@](=O)(OC[C@H]1O[C@@H](n2ccc(NC(=O)Cc3ccccc3)nc2=O)[C@](C)(F)[C@@H]1O)Oc1ccccc1 | 1320 | Non-Toxic | – | – | – |
| CC(C)OC(=O)[C@H](C)N[P@](=O)(OC[C@H]1O[C@@H](n2ccc(NC(=O)OCc3ccccc3)nc2=O)[C@](C)(F)[C@@H]1O)Oc1ccccc1 | > 10000 | Non-Toxic | – | – | – |
| CC(C)OC(=O)[C@H](C)N[P@](=O)(OC[C@H]1O[C@@H](n2ccc(=O)[nH]c2=O)[C@](C)(F)[C@@H]1O)Oc1ccccc1 [SOFOSBUVIR] | 150 | Non-Toxic | 8.1 | > 3.85 | 0.802 |
| COc1ccc(C(=O)Nc2ccn([C@@H]3O[C@H](CO[P@@](=O)(N[C@@H](C)C(=O)OC(C)C)Oc4ccccc4)[C@@H](O)[C@@]3(C)F)c(=O)n2)cc1 | > 10000 | Non-Toxic | – | – | – |
| CC(C)OC(=O)[C@H](C)N[P@](=O)(OC[C@H]1O[C@@H](n2ccc(N)nc2=O)[C@](C)(F)[C@@H]1O)Oc1ccccc1 | 660 | Non-Toxic | 4.1 | > 3.85 | 1.78 |
| CC(C)OC(=O)[C@H](C)N[P@](=O)(OC[C@H]1O[C@@H](n2ccc(NC(=O)C(C)(C)Oc3ccc(Cl)cc3)nc2=O)[C@](C)(F)[C@@H]1O)Oc1ccccc1 | 4020 | Non-Toxic | – | – | – |
| CCCC(CCC)C(=O)Nc1ccn([C@@H]2O[C@H](CO[P@@](=O)(N[C@@H](C)C(=O)OC(C)C)Oc3ccccc3)[C@@H](O)[C@@]2(C)F)c(=O)n1 | 1640 | Non-Toxic | – | – | – |
| CC(C)OC(=O)[C@H](C)N[P@](=O)(OC[C@H]1O[C@@H](n2ccc(NC(=O)c3ccc(Cl)cc3)nc2=O)[C@](C)(F)[C@@H]1O)Oc1ccccc1 | 1920 | Non-Toxic | – | – | – |
| CC(C)OC(=O)[C@H](C)N[P@](=O)(OC[C@H]1O[C@@H](n2ccc(NC(=O)/C=C/c3ccccc3)nc2=O)[C@](C)(F)[C@@H]1O)Oc1ccccc1 | 4080 | Non-Toxic | – | – | – |
| CC(C)OC(=O)[C@H](C)N[P@](=O)(OC[C@H]1O[C@@H](n2ccc(NC(=O)C3CCCCC3)nc2=O)[C@](C)(F)[C@@H]1O)Oc1ccccc1 | 4200 | Non-Toxic | – | – | – |
| CC(C)OC(=O)[C@H](C)N[P@](=O)(OC[C@H]1O[C@@H](n2ccc(NC(=O)CCc3ccccc3)nc2=O)[C@](C)(F)[C@@H]1O)Oc1ccccc1 | 1470 | Non-Toxic | – | – | – |
